According to publication PMC6568187 (Theranostics, 2019):

How the values were obtained:
[1] = in DMSO; λex 730 nm; used as standard; listed as ICG; cited from earlier work
[2] = system: U87-MG cells; assay: Organelle co-localization; assay type: cell-based; settings: 20 µM, 37 °C, DMEM/F12 with 10% FBS pH 7.4
Outline: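 50,000 U87-MG cells were plated in chamber wells and adhered overnight. Then 20 μM test compound for 30 min, two PBS washes, organelle trackers (LysoTracker Green DND 26, MitoTracker Green FM, BODIPY FL C5-ceramide–BSA, ER Tracker Green), then NucBlue 10 min. Confocal imaging, 60x water objective. Lasers: 488 nm for organelle stains, 405 nm for nuclei, 633 nm for dye. Cells re-imaged after 24 h in FluoroBrite DMEM + 10% FBS; co-localization expressed as Pearson's R.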

[3] = Photophysical properties; assay type: physicochemical; settings: 10 mM PBS buffer pH 7.4
Outline: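 Dyes in 10 mM PBS pH 7.4, 1 cm cuvettes. Excitation 730 nm; integrated emission 740–900 nm, with maximum absorbance kept below 0.1. Quantum yield came from the gradient of integrated fluorescence vs absorbance over several concentrations, referenced to ICG in DMSO (Φ 0.13). Relative absorbance and fluorescence were compared at 5 µM in the same buffer.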

[4] = Solubility measurement by UV absorbance; assay type: physicochemical
Outline: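 DMSO stocks (100 mM) were diluted to 0–1000 μM in 10 mM PBS pH 7.4 with 1% DMSO; H2O and DMEM ± 10% FBS were also tested. Samples were shaken in the dark 6 h at room temperature (25 °C), equilibrated overnight and centrifuged at 600 x g for 15 min. Supernatant absorbance was read at 780 nm against blank, in triplicate.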

[5] = Aggregation: concentration dependence of absorbance spectra; assay type: physicochemical; settings: 1.25 - 20 µM in 10 mM pH 7.4 PBS buffer
[6] = system: most cell lines; settings: read-out: IC50 (cytotoxicity); cited from earlier work
[7] = Photostability under LED illumination; assay type: physicochemical; settings: 780 nm LED
Outline: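 Solutions in 10 mM PBS pH 7.4, and in H2O with 1% DMSO, were left open to air and illuminated with a 780 nm LED. Dyes were used either equimolar (20 µM) or diluted to equal absorbance at 780 nm (1.7–2.7 µM). Absorbance at 780 nm was read every 10 min up to 60 min and plotted against time.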

[8] = In vivo biodistribution and clearance; settings: normal CD-1 mice, 25 nmol intravenous, imaging 0.5-4 h
[9] = system: U87-MG cells; assay: Cytotoxicity assay; assay type: cell-based; settings: read-out: IC50 (cytotoxicity), 72 h in the dark, AlamarBlue
Outline: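 U87-MG cells grown in DMEM with 10% FBS at 37 °C, 5% CO2, passaged at 70% confluency. Seeded at 5000 cells/well and left overnight. DMSO stocks (0.02 M) were diluted in protein-free hybridoma medium (PFHM-II) to final 0.01–80 μM, then incubated 72 h. AlamarBlue added for 2 h; fluorescence read at Ex/Em 560/590 nm. Viability = background-corrected signal vs full-viability control ×100; n=5, mean ± SD.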

Compound | Φ (fluorescence quantum yield) of the standard [1] | localization after time 0.5 h [2] | localization after time 24 h [2] | brightness (εmax x Φ) [3] | εmax [3] [cm^-1M^-1] | λabs [3] [nm] | λem [3] [nm] | ∆λ (Stokes' shift) [3] [nm] | relative brightness ([3]; relative to A) | Φ (fluorescence quantum yield) ([3]; λex 730 nm, standard A in DMSO) | solubility (soluble up to) ([4]; 10 mM pH 7.4 PBS buffer) [µM] | concentration at which it begins to aggregate ([4]; H2O) [µM] | solubility ([4]; in water, 25 °C) | H-aggregation from absorbance spectra [5] | IC50 [6] [µM] | photostability ([7]; 1 h, A 2.7 µM, B 2 µM, 1 1.7 µM (same absorbance at 780 nm), 10 mM pH 7.4 PBS) | photodecomposition t1/2 ([7]; same absorbance at 780 nm, 10 mM pH 7.4 PBS buffer) [min] | organ signal / excretion [8] | IC50 [9] [µM]
CC1(C)C(/C=C/C=C/C=C/C=C2\N(CCCCS(=O)(=O)O)c3ccc4ccccc4c3C2(C)C)=[N+](CCCCS(=O)(=O)[O-])c2ccc3ccccc3c21 [compound A, indocyanine green] | 0.13 | golgi and ER | golgi and lysosome |  |  |  |  |  |  |  |  |  |  |  |  |  |  |  | 
CC1(C)C(/C=C/C2=C(Cl)C(=C/C=C3\N(CCCCCC(=O)O)c4ccccc4C3(C)C)/CCC2)=[N+](CCCCCC(=O)O)c2ccccc21 [compound B] |  | mitochondria | mitochondria and lysosome | 3689 | 149940 | 775 | 799 | 24 | 1.90 | 0.025 | ≥ 1000 | 100 | much less soluble | blue-shifted shoulder | ~20 | least stable and decomposed | < 10 | high signal in the liver and low signal in duodenum even after 4 h post-injection | 19.1 ± 1.01
